A word on the Ki: it is the equilibrium dissociation constant of an inhibitor or competing ligand from its target.

The text below walks through data of ChEMBL document CHEMBL1140699, “Stereospecific high-affinity TRPV1 antagonists: chiral N-(2-benzyl-3-pivaloyloxypropyl) 2-[4-(methylsulfonylamino)phenyl]propionamide analogues” (J Med Chem, 2008).

Activity calls are given as the source filed them. The calls are words filed in the database; no cut-off is given here.

Experiment [1] concerns the target Transient receptor potential cation channel subfamily V member 1 (Rattus norvegicus) (UniProt O35433). The experiment can be described thus: Agonist activity at rat TRPV1 receptor expressed in CHO cells assessed as calcium 45 uptake at 30 uM. The experiment is classed as functional, cell-based. An outline of the steps: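 45Ca2+ uptake in CHO cells heterologously expressing rat TRPV1 (CHO/VR1). Compounds tested for agonism at 30 µM and scored as not effective or weakly effective. Results from 1–5 experiments.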

The target in experiment [2] is T1, Transient receptor potential cation channel subfamily V member 1 (Rattus norvegicus, UniProt O35433). Put plainly: Displacement of [3H]RTX from rat TRPV1 receptor expressed in CHO cells. The experiment is classed as cell-based. An outline of the steps:
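Competitive binding against [3H]resiniferatoxin in CHO cells heterologously expressing rat TRPV1 (CHO/VR1). Affinity reported as Ki.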
A general note: In a radioligand displacement assay an active substance lowers the binding of a labelled ligand.

The target of experiment [3] is Transient receptor potential cation channel subfamily V member 1 (Rattus norvegicus) (UniProt O35433). The experiment can be described thus: Agonist activity at rat TRPV1 receptor expressed in CHO cells assessed as calcium 45 uptake relative to 300 nM capsaicin. The experiment is classed as functional, cell-based.
Sequence of Transient receptor potential cation channel subfamily V member 1 (Rattus norvegicus) (O35433 whole entry): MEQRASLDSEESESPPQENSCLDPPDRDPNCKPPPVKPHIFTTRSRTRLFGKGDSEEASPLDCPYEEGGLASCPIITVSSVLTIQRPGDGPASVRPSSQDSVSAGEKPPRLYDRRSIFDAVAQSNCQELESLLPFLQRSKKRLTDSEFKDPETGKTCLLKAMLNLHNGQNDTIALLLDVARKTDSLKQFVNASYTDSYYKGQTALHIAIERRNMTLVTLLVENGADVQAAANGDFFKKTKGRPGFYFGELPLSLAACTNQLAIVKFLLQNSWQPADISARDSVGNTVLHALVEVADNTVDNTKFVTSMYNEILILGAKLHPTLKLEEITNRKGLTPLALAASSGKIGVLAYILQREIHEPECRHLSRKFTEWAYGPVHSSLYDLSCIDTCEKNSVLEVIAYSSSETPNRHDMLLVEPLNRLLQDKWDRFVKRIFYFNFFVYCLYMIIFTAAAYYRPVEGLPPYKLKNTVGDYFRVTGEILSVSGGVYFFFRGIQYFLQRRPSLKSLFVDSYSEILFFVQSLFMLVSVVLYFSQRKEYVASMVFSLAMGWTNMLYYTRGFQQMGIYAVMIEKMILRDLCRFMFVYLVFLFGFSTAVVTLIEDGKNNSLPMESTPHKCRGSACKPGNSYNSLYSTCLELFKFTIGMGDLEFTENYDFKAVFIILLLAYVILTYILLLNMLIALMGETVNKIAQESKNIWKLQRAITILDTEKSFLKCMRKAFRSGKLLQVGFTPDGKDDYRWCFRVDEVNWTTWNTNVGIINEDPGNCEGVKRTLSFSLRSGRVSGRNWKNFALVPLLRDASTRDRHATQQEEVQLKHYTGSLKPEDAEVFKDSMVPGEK
Experiment [4] shares this target. Put plainly: Antagonist activity at rat TRPV1 receptor expressed in CHO cells assessed as capsaicin-induced calcium 45 uptake. On the set-up: concentration or dose not given beside the values. The experiment is classed as functional, cell-based. An outline of the steps:
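Chinese hamster ovary cells heterologously expressing rat TRPV1 (CHO/VR1). Compounds were tested as antagonists of 150 nM capsaicin-induced ⁴⁵Ca²⁺ uptake. Antagonism was reported as Ki, with activity scored at 30 µM where potency was low. Results come from 1–5 experiments.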

Experiment [5] has the same target. The experiment can be described thus: (§1) Antagonist activity at rat TRPV1 receptor expressed in CHO cells assessed as calcium 45 uptake. It counts as functional, cell-based.
Experiment [6] deals with T1, Transient receptor potential cation channel subfamily V member 1. The experiment is described as §1. It counts as functional, cell-based.

T1 sequence (O35433 whole entry): as above

Consider `Cc1ccc(CC(CNC(=O)C(C)(C)c2ccc(NS(C)(=O)=O)c(F)c2)COC(=O)C(C)(C)C)cc1C` (configuration not stated), for which the result in experiment [1] was inactive. The Ki in experiment [2] is 280 nM.

For `COc1cc(C(C)(C)C(=O)NCC(COC(=O)C(C)(C)C)Cc2ccc(C)c(C)c2)ccc1NS(C)(=O)=O` (configuration not stated), the outcome in experiment [1] was inactive.

`C[C@H](C(=O)NC[C@H](COC(=O)C(C)(C)C)Cc1ccc(C(C)(C)C)cc1)c1ccc(NS(C)(=O)=O)c(F)c1`: in experiment [1], the result was inactive. The Ki in experiment [2] worked out at 4.12 nM.

As to `CC(C(=O)NCC(COC(=O)C(C)(C)C)Cc1ccc(C(C)(C)C)cc1)c1ccc(NS(C)(=O)=O)c(F)c1` (configuration not stated), the Activity in experiment [3] was found to be 8%; in experiment [4] it was 95%.

Turning to `Cc1ccc(CC(CNC(=O)C(C)c2ccc(NS(C)(=O)=O)c(Cl)c2)COC(=O)C(C)(C)C)cc1C` (configuration not stated), the Activity in experiment [3] amounted to 16%.

For `Cc1ccc(CC(CNC(=S)NCc2ccc(NS(C)(=O)=O)c(F)c2)COC(=O)C(C)(C)C)cc1C` (configuration not stated), in experiment [1], the result was inactive.

In the case of `C[C@H](C(=O)NC[C@H](COC(=O)C(C)(C)C)Cc1ccccc1)c1ccc(NS(C)(=O)=O)c(F)c1`, in experiment [1], the result was inactive.

Consider `Cc1ccc(CC(CNC(=O)C(C)(C)c2ccc(NS(C)(=O)=O)cc2)COC(=O)C(C)(C)C)cc1C` (configuration not stated), for which, in experiment [1], the result was inactive.

With `Cc1ccc(CC(CNC(=O)Cc2ccc(NS(C)(=O)=O)c(F)c2)COC(=O)C(C)(C)C)cc1C` (configuration not stated), in experiment [4], the Activity was 71%.

Take `CC(C(=O)NCC(COC(=O)C(C)(C)C)Cc1ccc(C(C)(C)C)cc1)c1ccc(NS(C)(=O)=O)c(Cl)c1` (configuration not stated): the Activity in experiment [4] was 61%.

`C[C@@H](C(=O)NC[C@H](COC(=O)C(C)(C)C)Cc1ccc(C(C)(C)C)cc1)c1ccc(NS(C)(=O)=O)c(F)c1`: the result in experiment [1] was inactive.

On to `C[C@H](C(=O)NC[C@@H](COC(=O)C(C)(C)C)Cc1ccccc1)c1ccc(NS(C)(=O)=O)c(F)c1`, for which, in experiment [1], the outcome was inactive. The molecule further came in with a Ki in experiment [2] of 16.5 nM.

On to `Oc1cc2c(cc1O)CN(C(=S)NCCc1ccc(Cl)cc1)CCC2`, for which the outcome in experiment [1] was inactive.

Consider `Cc1ccc(CC(CNC(=O)C(C)c2ccc(NS(C)(=O)=O)c(F)c2)COC(=O)C(C)(C)C)cc1C` (configuration not stated), for which the outcome in experiment [1] was inactive.

As to `COc1cc(C(C)C(=O)NCC(COC(=O)C(C)(C)C)Cc2ccc(C(C)(C)C)cc2)ccc1NS(C)(=O)=O` (configuration not stated), the Activity in experiment [3] came out at 40%. In addition, the outcome in experiment [5] was inactive.

Turning to `C[C@@H](C(=O)NC[C@@H](COC(=O)C(C)(C)C)Cc1ccccc1)c1ccc(NS(C)(=O)=O)c(F)c1`, the outcome in experiment [1] was inactive.

Turning to `CC(C)(C)C(=O)OCC(CNC(=O)Cc1ccc(NS(C)(=O)=O)c(F)c1)Cc1ccc(C(C)(C)C)cc1` (configuration not stated), the Activity in experiment [3] was found to be 7%; in experiment [4], 56%. The Ki in experiment [6] came to 440 nM.

Take `C[C@@H](C(=O)NC[C@@H](COC(=O)C(C)(C)C)Cc1ccc(C(C)(C)C)cc1)c1ccc(NS(C)(=O)=O)c(F)c1`: in experiment [3], the Activity turned out to be 9%.

On to `C[C@H](C(=O)NC[C@H](COC(=O)C(C)(C)C)Cc1ccc(C(C)(C)C)cc1)c1ccc(NS(C)(=O)=O)c(Cl)c1`, for which, in experiment [1], the outcome was inactive.

For the molecule `C[C@H](C(=O)NC[C@@H](COC(=O)C(C)(C)C)Cc1ccc(C(C)(C)C)cc1)c1ccc(NS(C)(=O)=O)c(F)c1`, the result in experiment [1] was inactive. The same molecule registered a Ki in experiment [2] of 6.26 nM.

For the molecule `C=C(C)[C@]12C[C@@H](C)[C@@]34O[C@](Cc5ccccc5)(O[C@@H]1[C@@H]3C=C(COC(=O)Cc1cc(I)c(O)c(OC)c1)C[C@]1(O)C(=O)C(C)=C[C@@H]41)O2` [IODORESINIFERATOXIN], in experiment [1], the result was inactive. Besides, the figures for the Ki in experiment [6] and in experiment [2] were 12.2 nM and 0.61 nM, respectively.

Regarding `Cc1ccc(CC(CNC(=O)C(C)c2ccc(NS(C)(=O)=O)cc2)COC(=O)C(C)(C)C)cc1C` (configuration not stated), the outcome in experiment [1] was inactive.

Take `COc1cc(C2(C(=O)NCC(COC(=O)C(C)(C)C)Cc3ccc(C)c(C)c3)CC2)ccc1NS(C)(=O)=O` (configuration not stated): the outcome in experiment [1] was inactive.

On to `COc1cc(C(C)C(=O)NCC(COC(=O)C(C)(C)C)Cc2ccc(C)c(C)c2)ccc1NS(C)(=O)=O` (configuration not stated), for which the results for the Activity in experiment [3] and in experiment [4] were 10% and 63%, respectively.

For the molecule `C[C@@H](C(=O)NC[C@H](COC(=O)C(C)(C)C)Cc1ccccc1)c1ccc(NS(C)(=O)=O)c(F)c1`, the result in experiment [1] was inactive.

`CC(C(=O)NCC(COC(=O)C(C)(C)C)Cc1ccc(C(C)(C)C)cc1)c1ccc(NS(C)(=O)=O)cc1` (configuration not stated): the outcome in experiment [1] was inactive.

For `Cc1ccc(CC(CNC(=O)C2(c3ccc(NS(C)(=O)=O)cc3)CC2)COC(=O)C(C)(C)C)cc1C` (configuration not stated), the result in experiment [1] was inactive.

Regarding `Cc1ccc(CC(CNC(=O)C2(c3ccc(NS(C)(=O)=O)c(F)c3)CC2)COC(=O)C(C)(C)C)cc1C` (configuration not stated), in experiment [1], the outcome was inactive.

In the case of `C[C@H](C(=O)NC[C@@H](COC(=O)C(C)(C)C)Cc1ccc(C(C)(C)C)cc1)c1ccc(NS(C)(=O)=O)c(Cl)c1`, in experiment [1], the outcome was inactive.

Take `CC(C)(C)C(=O)OCC(CNC(=S)NCc1ccc(NS(C)(=O)=O)c(F)c1)Cc1ccc(C(C)(C)C)cc1` (configuration not stated): the Activity in experiment [3] is 5%. Besides, the Ki in experiment [6] was 52 nM.
